PMC3213326 (Molecular cancer therapeutics, 2011)

Tests used:
KLF5 [1] = assay: Western blot of endogenous KLF5 protein levels in DLD-1 cells; assay type: cell-based, human; settings: 24 h; for effect on endogenous KLF5 levels: DLD-1, 10 µM
Summary of the method: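 DLD-1 cells were seeded at 2 × 10⁵ per well in 1 ml medium. At 24 h after seeding they were treated with 5 or 10 µM test compound in DMSO, or with DMSO alone, for 24 h. Cells were lysed in Laemmli buffer, run on polyacrylamide gel and transferred to nitrocellulose. Blots were probed with rabbit polyclonal anti-KLF5 (residues 95–111) and mouse monoclonal anti-β-actin, and scanned films were quantified by densitometry.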

KLF5 [2] = assay: Western blot of endogenous KLF5 levels in IEC-6 cells; assay type: cell-based, rat; settings: wide range of concentrations
leukemia cell lines = assay: NCI-60 panel screen, leukemia lines; assay type: cell-based, human; settings: 10 µM
DLD-1 cells = assay: Cell viability assay; assay type: cell-based, human; settings: 48 h; for effect on proliferation of DLD-1 cells: various concentrations
Summary of the method: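 DLD-1 cells were plated at 10⁴ per well in 96-well plates. They were dosed at once with increasing concentrations of test compound in DMSO (final 0.4%) or with DMSO alone. After 48 h, viability was read by Cell-Titer Glo luminescence. The DMSO control was set to 100%. Runs were done in triplicate, and IC50 came from a nonlinear sigmoidal dose-response fit.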

EGR1 = assay: Western blot of EGR1 in DLD-1 cells; assay type: cell-based, human; settings: DLD-1, 10 µM, 24 h
Summary of the method: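 DLD-1 cells were seeded at 2 × 10⁵ per well in 1 ml medium. At 24 h after seeding they were given test compound in DMSO or DMSO alone for 24 h. Lysates were made in Laemmli buffer, separated by polyacrylamide gel electrophoresis and transferred to nitrocellulose. Membranes were probed with rabbit anti-EGR1, and scanned films were quantified by densitometry.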

[3] = tested on: KM12 colon cancer cell line; assay: NCI-60 panel screen, KM12; assay type: cell-based, human; settings: 10 µM, cell line highly expressing KLF5
[4] = tested on: NCI-60 panel of human cancer cell lines; assay: NCI-60 panel screen; assay type: cell-based; settings: 10 µM

Row | SMILES | effect on endogenous KLF5 levels (KLF5 [1]) | effect on endogenous KLF5 levels in IEC-6 cells (KLF5 [2]) | effect on proliferation of DLD-1 cells (DLD-1 cells) | effect on EGR1 (EGR1) | also measured
1 | CN(C(=O)CNC(=O)/C=C/c1cccc(Cl)c1)C1CCS(=O)(=O)C1 (stereo not shown) [compound 46931043] | similarly affect KLF5 protein levels |  |  |  | 
2 | CC1=CCCC2(C)C(CCC2(O)CN(CCc2cccs2)S(=O)(=O)c2cccs2)c2ccc(cc2C(=O)Cc2c(F)cccc2Cl)CC(O)CC1 (stereo not shown) [compound 4395011] |  | neither CIDs 4395011 nor 5951923 reduced endogenous KLF5 levels |  |  | 
3 | CN(C(=O)COC(=O)/C=C/c1cccc([N+](=O)[O-])c1)C1CCS(=O)(=O)C1 (stereo not shown) [CID 5951923] |  | neither CIDs 4395011 nor 5951923 reduced endogenous KLF5 levels | inhibited proliferation of DLD-1 cells in a dose-dependent manner | downregulated EGR1 | inhibition of leukemia cell lines (leukemia cell lines): inhibition in a number of leukemia cell lines; inhibition of KM12 colon cancer cell line [3]: poor inhibition; potency of inhibition in NCI-60 panel [4]: potency was weak
4 | CN(C(=O)CNC(=O)/C=C/c1cccc([N+](=O)[O-])c1)C1CCS(=O)(=O)C1 (stereo not shown) [compound 46931037] | similarly affect KLF5 protein levels |  |  | downregulated EGR1 | 
5 | C[C@@H]1O[C@@H](O[C@H]2C[C@@H](O)[C@]3(CO)[C@H]4[C@H](O)C[C@]5(C)[C@@H](C6=CC(=O)OC6)CC[C@]5(O)[C@@H]4CC[C@]3(O)C2)[C@H](O)[C@H](O)[C@H]1O [compound 439501] |  |  | inhibited proliferation of DLD-1 cells in a dose-dependent manner |  | IC50 (DLD-1 cells; read-out: IC50 for DLD-1 proliferation (cell viability), Cell-Titer Glo): 46 nM; inhibitory effect on KLF5 levels relative to the other three tested compounds (KLF5 [1]; DLD-1, 5 and 10 µM): more pronounced
